The list is not random: actives were taken first. Their share in the collection is about 2.2%.
VIM-2 inh – inhibitors of Pseudomonas aeruginosa VIM-2 metallo-beta-lactamase; purified VIM-2, nitrocefin hydrolysis, epi-absorbance fluorescence; inhibition, % at 5.6 µM; 290,000 compounds, 0.89% hits; AID 1527;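 active = inhibition above the mean of all tested compounds plus 3 SD, cutoff set per screening run, cut at about 7.5% in these data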;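 also: red hydrolysis product quenches plate fluorescence so inhibitors raise well fluorescence; 0% = enzyme with DMSO and 100% = DMSO without enzyme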
IMP-1 inh – blocks Pseudomonas aeruginosa IMP-1 metallo-beta-lactamase; AID 1556; 290,000 compounds, 0.45% hits; purified IMP-1, nitrocefin hydrolysis, epi-absorbance fluorescence; inhibition, % at 5.6 µM;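 active = inhibition above the mean plus 3 SD of all compounds in the same screening run, cut at about 4.5% in these data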;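 also: 0% = IMP-1 with DMSO and 100% = DMSO wells lacking enzyme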
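system = purified recombinant IMP-1 beta-lactamase | amount = 0.2 nM IMP-1, as dispensed | medium = HEPES buffer pH 7.1 with ZnSO4 and Brij 35 | times = 25 °C, 15 min preincubation, 25 min reaction | detection = plate fluorescence quenching by hydrolysis product, ex 480/em 530 nm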
BCLXL inh – Bcl-xL (human) inhibition; GST-Bcl-xL / FITC-Bim BH3 peptide fluorescence polarization; 320,000 compounds, 0.7% hits; inhibition, % at 10.9 µM; Q07817;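 active = inhibition above the mean of all tested compounds plus 3 SD, cutoff set per campaign, cut at about 30% in these data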;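 also: 0% = DMSO wells and 100% = unlabeled Bim-BH3 peptide competitor; inhibitors lower millipolarization by displacing the labeled peptide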
GLD-1 RNA inh – GLD-1-TGE RNA interaction inhibition (C. elegans); purified GLD-1 + fluorescein TGE RNA, fluorescence polarization; inhibition, % at 5.96 µM; 320,000 compounds, 0.44% hits; Q17339; AID 2280;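 active = percent inhibition above a per-plate cutoff, the plate mean of test compounds plus 3 SD, cut at about 30% in these data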;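 also: 0% = DMSO wells with GLD-1 and probe and 100% = wells lacking GLD-1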
Target sequence (Q17339 whole entry, looked up): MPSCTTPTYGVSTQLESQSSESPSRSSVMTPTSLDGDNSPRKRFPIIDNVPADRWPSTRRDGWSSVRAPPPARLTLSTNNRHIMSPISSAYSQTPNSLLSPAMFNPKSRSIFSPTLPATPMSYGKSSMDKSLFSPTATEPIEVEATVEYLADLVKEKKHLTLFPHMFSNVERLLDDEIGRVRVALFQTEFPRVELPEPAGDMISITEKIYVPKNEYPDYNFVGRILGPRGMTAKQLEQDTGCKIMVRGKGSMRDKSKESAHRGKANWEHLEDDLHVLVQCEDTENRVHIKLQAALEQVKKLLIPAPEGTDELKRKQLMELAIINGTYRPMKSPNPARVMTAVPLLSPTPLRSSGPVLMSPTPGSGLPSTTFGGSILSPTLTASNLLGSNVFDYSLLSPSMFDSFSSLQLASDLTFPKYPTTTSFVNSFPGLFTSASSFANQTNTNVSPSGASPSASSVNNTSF
EBV gp42 inh – blocks Epstein-Barr virus glycoprotein 42 binding; Q1HVG2; Fluorescence polarization binding assay, mP read-out; inhibition, % (tested at 21.74 µM); 220,000 compounds, 0.42% hits; AID 1085; in the data active = inhibition above about 50%
MEX-5 binding – C. elegans MEX-5 TCR-2 RNA binding activity; activity score (negative = inhibition of binding), % at 10 µM; AID 1832; MEX-5/FITC-TCR2 RNA binding, fluorescence polarization; stronger effect = lower value; Q9XUB2; 300,000 compounds, 0.38% hits;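 active = inhibition past about -25% in most replicates, and total fluorescence under double the plate's negative control median, limit read from the data; inconclusive = replicates evenly split on the limit, or fluorescence at least double controls; inactive = too little inhibition in most replicates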;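 also: 0% = DMSO and -100% = 5 µM competing unlabeled TCR2 RNA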
GLD1 RNA confirm – confirmation of C. elegans GLD-1 TGE RNA binding inhibitors. inhibition, % at 5.96 µM. shares compounds with GLD-1 RNA inh. AID 2459. GLD-1/FL-TGE RNA fluorescence polarization, biochemical. 550 compounds, 10% hits;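 active = average inhibition across triplicates above the hit cutoff set in the primary screen, cut at about 32% in these data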;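 also: 0% = GLD-1 with RNA probe and DMSO and 100% = wells lacking GLD-1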
Starred values were filed as active, the others as inactive; ? = inconclusive; · = no result shown.

SMILES	VIM-2 inh	IMP-1 inh	BCLXL inh	GLD-1 RNA inh	EBV gp42 inh	MEX-5 binding	GLD1 RNA confirm
COc1ccc(NC(=O)c2ccc(OC)c(S(=O)(=O)N3CCCCC3C)c2)cn1 (stereo not drawn)	·	·	51*	33*	·	·	28
Cc1ccc(NC(=O)CCCC(=O)O)c(-c2nc3ccccc3[nH]c2=O)c1	0	-2	12	-3	·	-1	·
Cc1ccc(OC(=O)CCNC(=O)c2ccccc2Cl)c(Br)c1	·	·	0	-3	·	-2	·
CCOc1ccc(C(=O)NCC(=O)NCC(c2ccccc2OC)N2CCCC2)cc1 (stereo not drawn)	·	·	1	5	·	6	·
CC(C)Cn1nc(NS(=O)(=O)c2cccc3nonc23)c2cc3ccccc3nc21	-3	-2	6	4	·	-2	·
Cc1cc2c(c(=O)o1)C(c1ccc([N+](=O)[O-])o1)C(C#N)=C(N)O2 (stereo not drawn)	-1	-4	46*	36*	-2	-11	-6
Nc1cccc(C(=O)OCC(=O)Nc2cccc3c2C(=O)c2ccccc2C3=O)c1	0	-2	98*	47*	92*	0	67*
COc1ccc(Nc2nnc(SCc3cc(=O)n4ccsc4n3)s2)cc1	-3	-1	66*	41*	42	·	36*
COc1ccc(OC)c(-c2cc(C(=O)Nc3ccccc3C(N)=O)c3ccccc3n2)c1	·	·	5	34*	·	1	-2
O=C(c1ccccc1C(=O)N1CCN(c2ccccc2)CC1)N1CCN(c2ccccc2)CC1	-1	-3	46*	38*	27	·	11
Fc1ccc(Br)cc1C1C=C(c2cccnc2)Nc2ncnn21 (stereo not drawn)	-2	-2	37*	34*	9	-1	2
O=C(c1ccccc1)[C@@H]1[C@@H]2C(=O)N(c3ccc(F)cc3)C(=O)[C@@H]2C2CCCN21 (stereo partly drawn)	0	-1	64*	37*	4	?	0
CCN(C(=O)COC(=O)CCC(=O)c1ccccc1)c1c(N)n(Cc2ccccc2)c(=O)[nH]c1=O	·	·	0	-3	·	·	·
O=C(COC(=O)C1CC2CCCC(C1)C2=O)Nc1cccc(F)c1 (stereo not drawn)	·	·	-6	-3	·	·	·
O=C(Nc1ccccc1)Nc1ccc(Cl)nc1Cl	·	·	-3	36*	·	1	-4
O=C(N/N=C/c1cccnc1)c1ccc(O)cc1	-2	-2	4	3	·	-3	·
CCCC(=Nc1ccc(N)cc1)C1=C(O)C(C(=O)OC)C(C)(C)CC1=O (stereo not drawn)	-2	-2	44*	33*	-16	-1	6
COc1ccc2c(c1)cc(C(=O)N[C@@H](Cc1ccccc1)C(=O)O)n2C	-1	0	26	44*	·	1	-2
Oc1ccc(/C=N/Nc2cc(N3CCCC3)nc(N3CCCC3)n2)cc1	-1	-2	17	39*	43	1	38*
Nc1n[nH]c2cc(=O)n(-c3ccc(Cl)cc3)nc12	-4	-2	26	35*	10	-18	17
COc1ccc(NC(=O)c2ccc3[nH]c(C)c(C)c3c2)cc1	-2	-4	·	·	·	1	·
N=C1/C(=C/c2cccn2Cc2ccc(F)cc2)C(=O)N=C2SC=CN12	-3	-3	4	4	-10	1	·
CCCCc1nc2cc(C(=O)N3CCCC3)ccc2o1	-1	-1	8	-2	·	-1	·
O=C(COC(=O)c1ccc(Br)cc1)NCc1ccccc1	0	-3	6	41*	-11	2	4
Cc1ccc(-c2nn(CCC(=O)Nc3cccnc3)c(=O)c3ccccc23)cc1	-2	-3	82*	61*	-15	0	-3
SMILES	VIM-2 inh	IMP-1 inh	BCLXL inh	GLD-1 RNA inh	EBV gp42 inh	MEX-5 binding	GLD1 RNA confirm
O=C(CCN1CCN(S(=O)(=O)c2cccc([N+](=O)[O-])c2)CC1)Nc1ccccc1F	-3	-1	-1	-3	·	-2	·
CCc1ccc(C2C(C#N)=C(N)C(C#N)(C#N)C3=CCC(C(C)(C)C)CC32)cc1 (stereo not drawn)	-1	-1	41*	41*	6	-6	5
N#CC1=C(N)C(C#N)(C#N)[C@H](c2c(F)cccc2F)[C@H]2CC3(CC=C12)OCCO3	1	-3	58*	55*	32	-11	19
Nc1ncc(-c2ccccc2)c(-c2ccc(O)cc2O)n1	1	-1	50*	43*	·	0	11
CSc1nnc(CCCCCNC(=O)OC(C)(C)C)o1	-3	-3	-3	0	-3	1	·
COc1ccc(CN2CC[C@H]3C=CCc4cccc(c43)C2)cc1	·	·	72*	60*	·	·	1
Cc1cccc(OCCNc2ccc([N+](=O)[O-])cn2)c1	1	0	2	32*	-11	-1	5
O=c1c2ccccc2nc2n1CC/C2=C/N1CCN(c2cccc(C(F)(F)F)c2)CC1	-1	-4	50*	42*	5	-3	2
O=C(C(=O)N1CCN(c2ccccc2)CC1)c1cn(CC(=O)N2CCCCCC2)c2ccccc12	-2	-2	6	31*	·	-7	7
COc1cc(/C=C(\C#N)c2nc3ccccc3[nH]2)cc(Br)c1OCc1ccc(F)cc1	-7	-3	5	97*	-9	-6	-2
C/C(CC(=O)NC12CC3CC(CC(C3)C1)C2)=N\NC(=O)c1cnccn1	-2	-2	6	-7	-4	-1	·
O=C(O)c1ccccc1NS(=O)(=O)c1ccc2ccccc2c1	0	2	5	3	·	-1	·
COc1ccc(NC(=O)COc2cccc3c2CCN(Cc2cccnc2)C3=O)cc1	0	-1	1	3	·	0	·
CCCCSc1ccc(NC(=O)c2cccnc2)cc1	-2	-5	76*	41*	-10	-1	0
CCCCCCOc1ccc(C(=O)O)cc1C#N	3	-1	3	40*	6	1	-3
CCCCc1nnc(NC(=O)Cc2ccc(S(=O)(=O)N3CCOCC3)s2)s1	·	·	6	16	·	·	·
COc1ccc(C(=O)NC(C(=O)NCCc2ccc3c(c2)OCCO3)C(C)C)cc1 (stereo not drawn)	0	-2	-15	8	-20	-7	·
Cc1cc(NC(=O)/C=C/c2ccccc2Cl)n(-c2nc3ccccc3[nH]2)n1	-6	-4	0	34*	3	1	-4
Cc1cc(/C=C2/C(=O)NN(c3ccccc3)C2=O)c(C)n1-c1ccc(O)cc1	1	-3	9	4	0	0	·
CCOc1ccc(CNC(=O)C2CCCN(S(=O)(=O)N3CC(C)CC(C)C3)C2)cc1OC (stereo not drawn)	-3	1	2	3	·	2	·
